Results from ChEMBL document CHEMBL1132580, “Syntheses and biological activities of rebeccamycin analogues. Introduction of a halogenoacetyl substituent” (J Med Chem, 1999).
≈ marks a conversion by molar mass, not a printed value. Calls of active or inactive are those of the source. No cut-off for these calls is given here.

Legend:
[1] = tested on: Bacillus cereus; assay: Minimum inhibitory concentration against gram-positive Bacillus cereus; format: functional
How it was run: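 Broth dilution in Mueller–Hinton broth pH 7.4 against B. cereus ATCC 14579. Compounds were diluted in DMSO across 12 tubes spanning 100 to 0.05 μg/mL. Read after 24 h at 27 °C.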

[2] = tested on: Bacillus cereus; assay: Antimicrobial activity against gram-positive Bacillus cereusATCC 14579 was determined by antibiogram test.+/- means growth inhibition zone was 6-7 mm.; format: functional, organism-based; conditions: ATCC 14579
How it was run: (§1)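 Paper-disk diffusion (6 mm disks, 300 μg drug per disk from DMSO solution) on Mueller-Hinton agar against B. cereus ATCC 14579. Inhibition zones were scored after 24 h at 27 °C.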

[3] = tested on: P388; assay: Cytotoxicity against P388 leukemia cells; format: functional, cell-based; conditions: Mus musculus
How it was run: (§2)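 Murine P388 (camptothecin-sensitive) and P388/CPT5 (camptothecin-resistant, mutant top1) leukemia cells were exposed to a range of drug concentrations for 96 h at 37 °C. Viability was read by neutral red staining. IC50 is the concentration inhibiting growth by 50%.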

[4] = tested on: P388; assay: Cytotoxicity against P388/CPT5 leukemia cells.; format: functional, cell-based; conditions: Mus musculus; how it was run: as §2
[5] = tested on: Streptomyces chartreusis; assay: Antimicrobial activity against gram-positive […] chartreusis NRRL 11407 was determined by antibiogram test.+++ means growth inhibition zone was 10-12 mm.; format: functional, organism-based
[6] = Resistance Index (RI) refers to the ratio of the [IC50 (P388/CPT5)] / IC50 P388.; format: functional
How it was run: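 Ratio of IC50 in P388/CPT5 cells to IC50 in P388 cells. Both IC50 values came from 96 h drug exposure at 37 °C with neutral red viability readout.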

[7] = tested on: DNA topoisomerase 1 (Bos taurus); assay: Minimum inhibitory concentration against DNA topoisomerase I
[8] = tested on: Bacillus cereus; assay: Antimicrobial activity against gram-positive Bacillus cereusATCC 14579 was determined by antibiogram test.++ means growth inhibition zone was 8-9 mm.; format: functional, organism-based; conditions: ATCC 14579; how it was run: as §1
[9] = tested on: CEM-SS; assay: Anti-HIV-1 activity in CEM-SS cells was measured by the quantification of the reverse transcriptase activity, associated with the virus particles released from HIV-1 infected cells in the culture medium.; format: functional, cell-based; conditions: Homo sapiens
How it was run: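 CEM-SS cells in RPMI 1640 with 10% FBS at 37 °C, 5% CO2 were infected with HIV-1 Lai (100 TCID50). After 30 min adsorption the cells were washed and resuspended at 10⁵ cells/mL with a range of compound concentrations. Virus production was measured as reverse transcriptase activity after 5 days. IC50 was taken from a median effect plot of dose–effect data.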

[10] = tested on: Nucleic Acid; assay: Variation in melting temperature (delta Tm) of helix-to-coil transition of DNA was reported.; format: nucleic-acid assay
How it was run: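 A260 was followed over 20–100 °C at 1 °C/min using 20 μM calf thymus DNA with or without drug (10 μM) in BPE buffer pH 7.1 (6 mM Na2HPO4, 2 mM NaH2PO4, 1 mM EDTA). Tm was taken as the midpoint of the hyperchromic transition from the first-derivative plot.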

[11] = molecular target: Protein kinase C (PKC); assay: (§3) Inhibition of protein kinase C (PKC); format: protein assay
How it was run: (§4)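 PKC-α activity was assayed with protamine sulfate as substrate. IC50 values were determined.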

[12] = Selectivity Index (SI) refers to the ratio of the anti HIV activities CC50/IC50 in HIV-1 Lai infected CEM-SS cells.; format: functional
How it was run: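 SI = CC50/IC50. CC50 came from MTT viability (OD 540 nm) of uninfected CEM-SS cells. IC50 came from reverse transcriptase activity of virus released after 5 days from HIV-1 Lai–infected CEM-SS cells. Both values were taken from median effect plots.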

[13] = tested on: CEM-SS; assay: Cytotoxicity against HIV-1 Lai infected CEM-SS cells; format: functional; conditions: Homo sapiens, in the assay text read “uninfected CEM-SS cells” for “HIV-1 Lai infected CEM-SS cells”
How it was run: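 Uninfected CEM-SS cells were incubated in parallel with a range of compound concentrations. Viability was read by MTT reduction to formazan (OD 540 nm). CC50 is the concentration reducing viability by 50%, derived with the median-effect program.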

[14] = tested on: Bacillus cereus; assay: Antimicrobial activity against gram-positive Bacillus cereusATCC 14579 was determined by antibiogram test.+ means growth inhibition zone was 7-8 mm.; format: functional, organism-based; conditions: ATCC 14579; how it was run: as §1
[15] = tested on: CEM-SS; assay: Cytotoxicity against uninfected CEM-SS cells; conditions: Homo sapiens
[16] = molecular target: Protein kinase C (PKC); assay: as §3; format: functional; how it was run: as §4
[17] = tested on: Streptomyces chartreusis; assay: Antimicrobial activity against gram-positive […] chartreusis NRRL 11407 was determined by antibiogram test.++ means growth inhibition zone was 8-9 mm.; format: functional, organism-based

Row | Compound | MIC [1] [µM] | Antimicrobial activity [2] | IC50 [3] [nM] | IC50 [4] [nM] | Antimicrobial activity [5] | Resistance index [6] | MIC [7] [µM] | Antimicrobial activity [8] | IC50 [9] [nM] | DeltaTm [10] | IC50 [11] [nM] | Selectivity index [12] | CC50 [13] [nM] | Antimicrobial activity [14] | CC50 [15] [nM] | IC50 [16] [nM] | Antimicrobial activity [17]
1 | COC1C(CO)OC(n2c3ccccc3c3c4c(c5c6ccccc6[nH]c5c32)C(=O)NC4=O)C(OC(C)=O)C1O (stereo not given) | 46 (≈ 25 µg/mL) | +/- | 550 | 4600 | growth inhibition zone was 10-12 mm | 8.3 | 18 (≈ 9.78 µg/mL) | – | – | – | – | – | – | – | – | – | –
2 | COC1C(CO)OC(n2c3c(Cl)cccc3c3c4c(c5c6cccc(Cl)c6[nH]c5c32)C(=O)NC4=O)C(OC(=O)CBr)C1O (stereo not given) | 1.81 (≈ 1.25 µg/mL) | – | 260 | 940 | – | 2.5 | > 14 | Active | 980 | 0.5 | 24000 | 2.3 | 2300 | – | – | – | –
3 | COC1C(CO)OC(n2c3c(Cl)cccc3c3c4c(c5c6cccc(Cl)c6[nH]c5c32)C(=O)N(CC(=O)CCl)C4=O)C(O)C1O (stereo not given) | 4.72 (≈ 3.12 µg/mL) | – | 240 | 3500 | Active | 15 | 1.14 (≈ 0.753 µg/mL) | – | 450 | 1.2 | > 151000 | 2.7 | – | Partially active | 1200 | – | –
4 | CO[C@H]1[C@H](O)[C@@H](O)[C@H](n2c3ccccc3c3c4c(c5c6ccccc6[nH]c5c32)C(=O)NC4=O)O[C@@H]1CO | > 100 | – | – | > 20000 | – | > 28 | – | – | – | 4.1 | > 142000 | 5.6 | 900 | – | – | – | –
5 | COC1C(CO)OC(n2c3c(Cl)cccc3c3c4c(c5c6cccc(Cl)c6[nH]c5c32)C(=O)NC4=O)C(OC(C)=O)C1O (stereo not given) | > 81 | – | 480 | 3300 | – | 6.7 | > 16 | – | 1400 | 0.5 | – | – | – | – | 1200 | > 163000 | –
6 | COC1C(CO)OC(n2c3ccccc3c3c4c(c5c6ccccc6[nH]c5c32)C(=O)NC4=O)C(OC(=O)CBr)C1O (stereo not given) | 5.02 (≈ 3.12 µg/mL) | – | 480 | 5000 | – | 10.4 | 1.59 (≈ 0.99 µg/mL) | Active | 120 | 3.7 | > 162000 | 3.8 | 460 | – | – | – | Partially active
7 | COC1C(CO)OC(n2c3ccccc3c3c4c(c5c6ccccc6[nH]c5c32)C(=O)N(CCCCOC(=O)CBr)C4=O)C(O)C1O (stereo not given) | > 72 | inactive | 1940 | > 14400 | – | > 7.4 | 1.44 (≈ 1 µg/mL) | – | 500 | 0 | > 144000 | 1.1 | 570 | – | – | – | –
8 | COC1C(COC(=O)CBr)OC(n2c3c(Cl)cccc3c3c4c(c5c6cccc(Cl)c6[nH]c5c32)C(=O)NC4=O)C(O)C1O (stereo not given) | > 72 | inactive | 430 | 4300 | – | 10 | 1.45 (≈ 1 µg/mL) | – | 330 | 0.5 | 101000 | 4.4 | – | – | 1450 | – | –
9 | CO[C@H]1[C@H](O)[C@@H](O)[C@H](n2c3c(Cl)cccc3c3c4c(c5c6cccc(Cl)c6[nH]c5c32)C(=O)NC4=O)O[C@@H]1CO [REBECCAMYCIN] | 10.9 (≈ 6.22 µg/mL) | – | – | 10500 | – | 8.6 | – | Active | – | 0 | > 175000 | 2 | – | – | – | – | Partially active
10 | COC1C(CO)OC(n2c3ccccc3c3c4c(c5c6ccccc6[nH]c5c32)C(=O)NC4=O)C(O)C1OC(=O)CBr (stereo not given) | 5.02 (≈ 3.12 µg/mL) | – | 160 | 3200 | – | 20 | 1.61 (≈ 1 µg/mL) | Active | 150 | 3.2 | > 161000 | 2.9 | 440 | – | – | – | Partially active
